Measured values taken from ChEMBL document CHEMBL1149253, “Effects of indole fatty alcohols on the differentiation of neural stem cell derived neurospheres” (J Med Chem, 2004).
Active and inactive are the calls of the source. The calls are words filed in the database; no cut-off is given here.

Legend:
[1] = Differentiation activity of neural stem cell derived neurosphere into neurons at 10 nM after 3 days relative to control; type: functional, Homo sapiens
Summary of the method: (§1)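 Dissociated neurospheres proliferated for 3 days, then 50–100 spheres were plated on polyornithine coverslips to differentiate, with EGF reduced to 2 ng/mL. Compound (ethanol stock, 0.1% ethanol final; ethanol-only control) was added at plating, or daily at 10 nM in proliferation, differentiation or both phases. Spheres were fixed in 4% PFA and immunostained for MAP2/TUJ1 (neurons) and GFAP (astrocytes). Confocal counts were expressed as % of TO-PRO-3-stained cells; >10 spheres per condition, 3–4 independent experiments.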

[2] = Hydroxyl radical scavenging activity after 2 hrs by ABTS competition assay; type: functional
Summary of the method: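 In the ABTS competition assay, hydroxyl radicals oxidize ABTS to ABTS•+, read by absorbance at 405 nm. IC50 is the concentration giving 50% decrease in ABTS•+ formed. Values are means of triplicate determinations.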

Homo sapiens [3] = species: Homo sapiens; assay: Effect on neural stem cell derived neurospheres assessed as differentiation into astrocytes at 10 nM after 3 days; type: functional; summary of the method: as §1
Homo sapiens [4] = species: Homo sapiens; assay: Mitotic effect on neuronal precursors in neural stem cell derived neurospheres assessed by BrdU incorporation; type: functional
[5] = Decrease in Notch1 mRNA expression in neural stem cell derived neurospheres during differentiation phase at 10 nM by semi-quantitative RT-PCR; type: functional; set-up: scale not given: the % may be the effect or the level left; conditions: Homo sapiens
Summary of the method: (§2)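 Neurospheres were treated with or without compound at 10 nM during the differentiation phase. Total RNA was then isolated. cDNA was made from 3 μg RNA with M-MLV reverse transcriptase and random hexamers at 37 °C for 1 h. One-tenth of the cDNA was amplified by Taq PCR with gene-specific Notch primers, using GAPDH as internal control (94/55/72 °C, 30 s each). Products were resolved on a 1% agarose gel with ethidium bromide.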

[6] = Decrease in Notch2 mRNA expression in neural stem cell derived neurospheres during differentiation phase at 10 nM by semi-quantitative RT-PCR; type: functional; set-up: scale not given: the % may be the effect or the level left; conditions: Homo sapiens; summary of the method: as §2
[7] = Decrease in Notch3 mRNA expression in neural stem cell derived neurospheres during differentiation phase at 10 nM by semi-quantitative RT-PCR; type: functional; set-up: scale not given: the % may be the effect or the level left; conditions: Homo sapiens; summary of the method: as §2
[8] = Decrease in Notch4 mRNA expression in neural stem cell derived neurospheres during differentiation phase at 10 nM by semi-quantitative RT-PCR; type: functional; set-up: scale not given: the % may be the effect or the level left; conditions: Homo sapiens; summary of the method: as §2
[9] = Effect on neural stem cell derived neurospheres during proliferation phase assessed as increase in number of MAP2 positive cells at 10 nM after 3 days; type: functional, Homo sapiens; summary of the method: as §1
[10] = Effect on neural stem cell derived neurospheres during differentiation phase assessed as increase in number of MAP2 positive cells at 10 nM after 3 days; type: functional, Homo sapiens; summary of the method: as §1
[11] = Effect on neural stem cell derived neurospheres during proliferation and differentiation phase assessed as increase in number of MAP2 positive cells at 10 nM; type: functional, Homo sapiens; summary of the method: as §1

Row | IC50 [2] [µM] | SMILES | Activity [1] [%] | further results
1 |  | COc1ccc2[nH]cc(CCCCCCCCCCO)c2c1 | 109 | 
2 |  | COc1ccc2[nH]cc(CCCCCCCCCCCCCCO)c2c1 | 143 | 
3 | 34 | COc1cc2[nH]cc(CCCCCCCCCCCCCCCCO)c2cc1OC | 113 | 
4 | 17 | COc1ccc2[nH]cc(CCCCCCCCCCCCCCCCO)c2c1OC | 118 | 
5 | 211 | COc1ccc2[nH]cc(CCNC(C)=O)c2c1 [MELATONIN] | 119 | 
6 | 23 | COc1cccc2[nH]cc(CCCCCCCCCCCCCCCCO)c12 | 133 | 
7 |  | COc1ccc2c(CCCCCCCCCCCCO)c[nH]c2c1 | 67 | 
8 | 600 | Cc1c(C)c2c(c(C)c1O)CCC(C)(C(=O)O)O2 (centres undefined) [TROLOX] |  | 
9 |  | COc1ccc2[nH]cc(CCCCCCCCCCCCCCCCCCO)c2c1OC | 106 | 
10 | 207 | CCCCCCCCCCCCCCCc1c[nH]c2ccc(OC)cc12 |  | 
11 |  | COc1ccc2[nH]cc(CCCCCCCCCCCCO)c2c1 | 108 | 
12 |  | OCCCCCCCCCCCCCCCCc1c[nH]c2ccccc12 | 144 | 
13 |  | OCCCCCCCCCCCCc1c[nH]c2ccccc12 | 124 | 
14 | 34 | COc1ccc2[nH]cc(CCCCCCCCCCCCCCCCO)c2c1 | 168 | 
15 |  | OCCCCCCCCCCCCCCc1c[nH]c2ccccc12 | 118 | 
16 |  | COc1ccc2[nH]cc(CCCCCCCCCCCCCCCCCCO)c2c1 | 169 | Activity (Homo sapiens [3]): inactive; Activity (Homo sapiens [4]): inactive; Activity [5]: > 70%; Activity [6]: > 70%; Activity [7]: > 70%; Activity [8]: 19%; Activity [9]: <=90%; Activity [10]: <=90%; Activity [11]: <=90%
17 |  | COc1cccc2[nH]cc(CCCCCCCCCCO)c12 | 95 | 
18 |  | COc1ccc2c(CCCCCCCCCCCCCCO)c[nH]c2c1 | 82 | 
19 |  | COc1cccc2[nH]cc(CCCCCCCCCCCCCCCCCCO)c12 | 110 | 
20 |  | COc1cccc2[nH]cc(CCCCCCCCCCCCCCO)c12 | 118 | 
21 |  | COc1ccc2c(CCCCCCCCCCO)c[nH]c2c1 | 110 | 
22 |  | OCCCCCCCCCCc1c[nH]c2ccccc12 | 115 | 
23 |  | COc1ccc2c(CCCCCCCCCCCCCCCCCCO)c[nH]c2c1 | 156 | 
24 | 34 | COc1ccc2c(CCCCCCCCCCCCCCCCO)c[nH]c2c1 | 135 | 
25 |  | COc1cc2[nH]cc(CCCCCCCCCCCCCCCCCCO)c2cc1OC | 116 | 
26 | 26 | COc1cccc2c(CCCCCCCCCCCCCCCCO)c[nH]c12 |  | 
27 |  | CC1=C(CCCCCCCCCCCCCCCO)C(C)(C)CCC1=O |  | Activity [2]: inactive
28 |  | OCCCCCCCCCCCCCCCCCCc1c[nH]c2ccccc12 | 113 | 
29 |  | COc1cccc2[nH]cc(CCCCCCCCCCCCO)c12 | 98 | 
